Source: ChEMBL document CHEMBL1148625, “3-(1,1-dioxo-2H-(1,2,4)-benzothiadiazin-3-yl)-4-hydroxy-2(1H)-quinolinones, potent inhibitors of hepatitis C virus RNA-dependent RNA polymerase” (J Med Chem, 2006)

Columns and labels:
[1] = Clearance in Sprague-Dawley rat at 1.3 mg/kg, iv or 3.4 mg/kg, po; type: ADME, organism-based; details: in vivo
Summary of the method: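 Single intravenous or oral doses given to Sprague-Dawley rats. Values are reported as means: Cmax (ng/mL), half-life (min), plasma clearance (mL/min/kg), steady-state volume of distribution (L/kg) and oral bioavailability F (%).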

[2] = target: T1, DNA polymerase alpha catalytic subunit (Homo sapiens, UniProt P09884); assay: Inhibitory activity against human DNA-polymerase-alpha
T1 sequence (P09884 whole entry): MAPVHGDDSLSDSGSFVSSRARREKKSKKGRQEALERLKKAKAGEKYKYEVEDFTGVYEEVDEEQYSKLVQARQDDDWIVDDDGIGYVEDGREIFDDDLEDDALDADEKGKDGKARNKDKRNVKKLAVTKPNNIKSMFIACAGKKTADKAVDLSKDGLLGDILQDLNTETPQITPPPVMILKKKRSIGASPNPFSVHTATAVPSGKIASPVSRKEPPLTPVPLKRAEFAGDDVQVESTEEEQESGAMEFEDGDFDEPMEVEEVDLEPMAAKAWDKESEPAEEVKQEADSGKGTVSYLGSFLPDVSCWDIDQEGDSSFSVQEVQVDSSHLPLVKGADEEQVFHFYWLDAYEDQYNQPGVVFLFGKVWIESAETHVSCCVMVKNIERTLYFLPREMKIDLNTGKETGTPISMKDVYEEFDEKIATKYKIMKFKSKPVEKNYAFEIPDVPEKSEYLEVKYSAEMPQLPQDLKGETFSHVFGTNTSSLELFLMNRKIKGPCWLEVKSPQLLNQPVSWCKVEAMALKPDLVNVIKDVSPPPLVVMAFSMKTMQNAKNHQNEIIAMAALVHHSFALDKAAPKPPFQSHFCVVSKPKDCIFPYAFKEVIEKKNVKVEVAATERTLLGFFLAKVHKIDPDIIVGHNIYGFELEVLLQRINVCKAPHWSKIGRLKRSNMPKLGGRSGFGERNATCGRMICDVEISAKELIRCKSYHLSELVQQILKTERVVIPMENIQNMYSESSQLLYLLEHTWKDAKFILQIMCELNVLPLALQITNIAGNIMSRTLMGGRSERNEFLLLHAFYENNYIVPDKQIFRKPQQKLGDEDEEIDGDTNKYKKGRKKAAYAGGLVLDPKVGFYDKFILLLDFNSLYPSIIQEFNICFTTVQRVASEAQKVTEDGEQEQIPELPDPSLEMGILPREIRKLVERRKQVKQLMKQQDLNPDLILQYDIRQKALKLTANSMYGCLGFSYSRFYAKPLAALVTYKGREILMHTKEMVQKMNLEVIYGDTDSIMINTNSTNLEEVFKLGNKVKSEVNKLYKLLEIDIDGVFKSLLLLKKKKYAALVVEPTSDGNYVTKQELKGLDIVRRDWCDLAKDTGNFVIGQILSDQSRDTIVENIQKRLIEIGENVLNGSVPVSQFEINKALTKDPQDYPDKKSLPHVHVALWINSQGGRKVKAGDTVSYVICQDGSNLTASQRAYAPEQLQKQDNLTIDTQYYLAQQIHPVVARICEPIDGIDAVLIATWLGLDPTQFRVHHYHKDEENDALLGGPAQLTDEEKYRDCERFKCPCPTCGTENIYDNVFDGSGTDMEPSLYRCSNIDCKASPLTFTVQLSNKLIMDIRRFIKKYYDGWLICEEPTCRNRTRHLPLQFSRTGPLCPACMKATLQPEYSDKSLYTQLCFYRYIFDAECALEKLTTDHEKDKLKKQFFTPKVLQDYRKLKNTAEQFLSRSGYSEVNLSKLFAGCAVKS

clearance [1]: 1.4 mL/min/kg | IC50 [2]: > 50 µM
Compound: O=c1c(C2=Nc3ccccc3S(=O)(=O)N2)c(O)c2cc(F)ccc2n1CCC1CC1
